From ChEMBL document CHEMBL4265907, “Design, synthesis and pharmacological evaluation of N4,N6-disubstituted pyrimidine-4,6-diamine derivatives as potent EGFR inhibitors in non-small cell lung cancer” (Eur J Med Chem, 2018)

Assays:
[1] = molecular target: Platelet-derived growth factor receptor alpha (Homo sapiens) (UniProt P16234); assay: Inhibition of recombinant human GST-tagged PDGFRalpha cytoplasmic domain (550 to 1089 residues) expressed in baculovirus expression system at 1 uM using FAM-labeled peptide as substrate after 10 mins by mobility shift assay relative to control
Method in brief: (§1)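 Caliper mobility-shift kinase assay. Kinase in kinase base buffer was preincubated with compound for 10 min at room temperature. FAM-labelled peptide and ATP at Km were then added, and the reaction ran at 28 °C until quenched with buffer. Screening concentration was 1 µM. Percent inhibition = (max − conversion)/(max − min) × 100, with DMSO as max and a low control as min.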

[2] = molecular target: Mitogen-activated protein kinase kinase kinase kinase 4 (Homo sapiens) (UniProt O95819); assay: Inhibition of human N-terminal GST-tagged full length MAP4K4 catalytic domain (1 to 328 residues) expressed in baculovirus expression system at 1 uM using FAM-labeled peptide as substrate after 10 mins by mobility shift assay relative to control; method in brief: as §1
[3] = molecular target: Receptor-type tyrosine-protein kinase FLT3 (Homo sapiens) (UniProt P36888); assay: Inhibition of human N-terminal GST-tagged FLT3 cytoplasmic domain (564 to 993 residues) expressed in baculovirus expression system at 1 uM using FAM-labeled peptide as substrate after 10 mins by mobility shift assay relative to control; method in brief: as §1
[4] = molecular target: Serine/threonine-protein kinase PAK 2 (Homo sapiens) (UniProt Q13177); assay: Inhibition of human N-terminal GST-tagged full length PAK2 (1 to 524 residues) expressed in baculovirus expression system at 1 uM using FAM-labeled peptide as substrate after 10 mins by mobility shift assay relative to control; method in brief: as §1
[5] = molecular target: Vascular endothelial growth factor receptor 1 (Homo sapiens) (UniProt P17948); assay: Inhibition of recombinant human GST-tagged FLT1 cytoplasmic domain (781 to 1338 residues) expressed in baculovirus expression system at 1 uM using FAM-labeled peptide as substrate after 10 mins by mobility shift assay relative to control; method in brief: as §1
[6] = molecular target: High affinity nerve growth factor receptor (Homo sapiens) (UniProt P04629); assay: Inhibition of N-terminal GST-tagged human TRKA cytoplasmic domain (436 to 790 residues) expressed in baculovirus expression system at 1 uM using FAM-labeled peptide as substrate after 10 mins by mobility shift assay relative to control; method in brief: as §1
[7] = molecular target: Fibroblast growth factor receptor 4 (Homo sapiens) (UniProt P22455); assay: Inhibition of N-terminal GST-tagged human FGFR4 cytoplasmic domain (460 to 802 residues) expressed in baculovirus expression system at 1 uM using FAM-labeled peptide as substrate after 10 mins by mobility shift assay relative to control; method in brief: as §1
[8] = molecular target: Receptor tyrosine-protein kinase erbB-4 (Homo sapiens) (UniProt Q15303); assay: Inhibition of N-terminal GST-tagged human HER4 cytoplasmic domain (676 to 1308 residues) expressed in baculovirus expression system at 1 uM using FAM-labeled peptide as substrate after 10 mins by mobility shift assay relative to control; method in brief: as §1
[9] = molecular target: T1, Aurora kinase A (Homo sapiens) (UniProt O14965); assay: Inhibition of human N-terminal GST-tagged AURA (1 to 403 residues) expressed in baculovirus expression system at 1 uM using FAM-labeled peptide as substrate after 10 mins by mobility shift assay relative to control; method in brief: as §1
T1 sequence (whole entry): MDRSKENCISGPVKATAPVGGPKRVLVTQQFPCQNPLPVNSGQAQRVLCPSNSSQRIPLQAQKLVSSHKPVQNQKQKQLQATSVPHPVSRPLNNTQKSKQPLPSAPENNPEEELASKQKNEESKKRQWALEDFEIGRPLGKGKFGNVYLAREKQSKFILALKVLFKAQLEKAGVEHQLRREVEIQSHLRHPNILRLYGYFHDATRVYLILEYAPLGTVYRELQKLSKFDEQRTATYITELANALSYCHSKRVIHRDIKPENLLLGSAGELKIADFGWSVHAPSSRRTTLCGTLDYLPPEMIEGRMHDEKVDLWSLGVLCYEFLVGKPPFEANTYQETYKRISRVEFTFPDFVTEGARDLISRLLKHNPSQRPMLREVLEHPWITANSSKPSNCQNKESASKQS

[10] = molecular target: Insulin-like growth factor 1 receptor (Homo sapiens) (UniProt P08069); assay: Inhibition of human His-tagged IGF1R cytoplasmic domain (960 to 1397 residues) expressed in baculovirus expression system at 1 uM using FAM-labeled peptide as substrate after 10 mins by mobility shift assay relative to control; method in brief: as §1
[11] = molecular target: Tyrosine-protein kinase JAK2 (Homo sapiens) (UniProt O60674); assay: Inhibition of human N-terminal His-tagged JAK2 catalytic domain (826 to 1132 residues) expressed in baculovirus expression system at 1 uM using FAM-labeled peptide as substrate after 10 mins by mobility shift assay relative to control; method in brief: as §1
[12] = molecular target: Platelet-derived growth factor receptor beta (Homo sapiens) (UniProt P09619); assay: Inhibition of N-terminal GST-tagged human PDGFRbeta cytoplasmic domain (557 to 1106 residues) expressed in baculovirus expression system at 1 uM using FAM-labeled peptide as substrate after 10 mins by mobility shift assay relative to control; method in brief: as §1
[13] = molecular target: Fibroblast growth factor receptor 1 (Homo sapiens) (UniProt P11362); assay: Inhibition of N-terminal GST-tagged human FGFR1 cytoplasmic domain (398 to 822 residues) expressed in baculovirus expression system at 1 uM using FAM-labeled peptide as substrate after 10 mins by mobility shift assay relative to control; method in brief: as §1
[14] = molecular target: RAC-alpha serine/threonine-protein kinase (Homo sapiens) (UniProt P31749); assay: Inhibition of recombinant human N-terminal His-tagged full length human AKT1 (1 to 480 residues) expressed in baculovirus infected Sf9 insect cells at 1 uM using FAM-labeled peptide as substrate after 10 mins by mobility shift assay relative to control; method in brief: as §1
[15] = molecular target: Proto-oncogene tyrosine-protein kinase receptor Ret (Homo sapiens) (UniProt P07949); assay: Inhibition of N-terminal GST-tagged human RET cytoplasmic domain (658 to 1114 residues) expressed in baculovirus expression system at 1 uM using FAM-labeled peptide as substrate after 10 mins by mobility shift assay relative to control; method in brief: as §1
[16] = molecular target: Hepatocyte growth factor receptor (Homo sapiens) (UniProt P08581); assay: Inhibition of N-terminal GST-tagged human MET cytoplasmic domain (956 to 1390 residues) expressed in baculovirus expression system at 1 uM using FAM-labeled peptide as substrate after 10 mins by mobility shift assay relative to control; method in brief: as §1

Serine/threonine-protein kinase PAK 2 (Homo sapiens), sequence (Q13177 whole entry, the tested form may be a part): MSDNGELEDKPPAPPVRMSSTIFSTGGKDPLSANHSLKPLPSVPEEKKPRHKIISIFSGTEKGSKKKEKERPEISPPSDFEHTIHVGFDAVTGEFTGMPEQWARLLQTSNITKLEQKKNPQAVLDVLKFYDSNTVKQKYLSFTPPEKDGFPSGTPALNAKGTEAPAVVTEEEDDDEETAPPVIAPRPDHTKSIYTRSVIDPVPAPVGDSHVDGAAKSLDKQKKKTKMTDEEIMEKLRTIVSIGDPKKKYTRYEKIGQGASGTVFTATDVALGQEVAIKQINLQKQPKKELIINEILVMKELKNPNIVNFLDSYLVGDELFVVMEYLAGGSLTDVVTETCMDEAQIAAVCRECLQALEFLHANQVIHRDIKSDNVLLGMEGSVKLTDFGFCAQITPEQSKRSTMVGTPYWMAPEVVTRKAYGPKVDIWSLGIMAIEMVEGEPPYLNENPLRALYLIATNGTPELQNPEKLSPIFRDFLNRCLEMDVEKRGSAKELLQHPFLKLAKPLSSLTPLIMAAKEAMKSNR
Proto-oncogene tyrosine-protein kinase receptor Ret (Homo sapiens), sequence (P07949 whole entry, the tested form may be a part): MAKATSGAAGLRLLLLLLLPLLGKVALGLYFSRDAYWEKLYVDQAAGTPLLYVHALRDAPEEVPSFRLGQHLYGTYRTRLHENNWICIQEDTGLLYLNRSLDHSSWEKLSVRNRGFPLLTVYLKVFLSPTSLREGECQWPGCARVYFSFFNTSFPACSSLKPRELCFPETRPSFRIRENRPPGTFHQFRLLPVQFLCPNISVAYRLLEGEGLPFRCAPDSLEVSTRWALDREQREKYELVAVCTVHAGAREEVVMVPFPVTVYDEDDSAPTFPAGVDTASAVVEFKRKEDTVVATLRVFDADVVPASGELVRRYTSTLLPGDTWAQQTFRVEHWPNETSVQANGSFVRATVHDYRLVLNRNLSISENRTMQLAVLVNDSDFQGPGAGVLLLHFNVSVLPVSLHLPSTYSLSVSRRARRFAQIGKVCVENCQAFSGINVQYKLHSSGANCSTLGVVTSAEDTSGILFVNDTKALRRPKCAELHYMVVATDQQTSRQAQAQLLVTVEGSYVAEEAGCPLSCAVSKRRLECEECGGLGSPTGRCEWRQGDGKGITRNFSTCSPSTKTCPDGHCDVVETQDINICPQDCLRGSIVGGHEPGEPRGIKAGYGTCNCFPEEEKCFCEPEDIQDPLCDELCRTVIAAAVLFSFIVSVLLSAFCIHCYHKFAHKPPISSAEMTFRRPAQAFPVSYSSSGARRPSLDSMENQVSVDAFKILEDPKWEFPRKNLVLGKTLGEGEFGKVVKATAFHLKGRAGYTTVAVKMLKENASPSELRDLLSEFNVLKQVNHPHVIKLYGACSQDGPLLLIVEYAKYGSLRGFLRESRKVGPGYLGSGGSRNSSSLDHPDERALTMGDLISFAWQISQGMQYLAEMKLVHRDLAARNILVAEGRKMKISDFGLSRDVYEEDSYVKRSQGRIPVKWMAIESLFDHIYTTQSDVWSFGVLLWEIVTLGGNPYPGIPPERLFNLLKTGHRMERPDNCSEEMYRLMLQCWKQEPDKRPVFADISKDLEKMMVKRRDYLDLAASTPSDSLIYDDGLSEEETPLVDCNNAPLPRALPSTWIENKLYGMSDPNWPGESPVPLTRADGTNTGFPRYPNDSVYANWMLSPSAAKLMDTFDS
Fibroblast growth factor receptor 4 (Homo sapiens), sequence (P22455 22-802 limits assumed): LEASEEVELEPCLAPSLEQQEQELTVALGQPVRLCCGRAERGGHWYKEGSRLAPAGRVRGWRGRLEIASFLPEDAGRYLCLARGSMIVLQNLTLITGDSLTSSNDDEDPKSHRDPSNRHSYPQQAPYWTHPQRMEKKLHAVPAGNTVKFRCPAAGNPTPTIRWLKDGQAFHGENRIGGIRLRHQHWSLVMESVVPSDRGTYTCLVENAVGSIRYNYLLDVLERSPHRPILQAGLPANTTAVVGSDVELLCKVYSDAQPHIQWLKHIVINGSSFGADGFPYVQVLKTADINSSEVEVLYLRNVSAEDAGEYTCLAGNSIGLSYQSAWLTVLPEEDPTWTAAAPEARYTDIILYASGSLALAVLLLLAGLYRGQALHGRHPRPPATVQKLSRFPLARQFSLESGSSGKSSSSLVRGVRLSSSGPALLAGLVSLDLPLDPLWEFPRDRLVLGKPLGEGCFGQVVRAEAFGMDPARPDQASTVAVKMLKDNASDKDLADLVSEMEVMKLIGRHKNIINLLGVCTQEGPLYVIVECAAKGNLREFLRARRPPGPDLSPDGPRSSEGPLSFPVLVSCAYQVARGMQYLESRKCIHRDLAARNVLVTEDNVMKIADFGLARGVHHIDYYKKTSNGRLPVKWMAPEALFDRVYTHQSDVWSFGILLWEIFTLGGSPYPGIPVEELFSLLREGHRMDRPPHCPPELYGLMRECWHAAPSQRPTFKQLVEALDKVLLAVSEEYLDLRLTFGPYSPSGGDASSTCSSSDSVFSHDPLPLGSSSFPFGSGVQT
Receptor tyrosine-protein kinase erbB-4 (Homo sapiens), sequence (Q15303 whole entry, the tested form may be a part): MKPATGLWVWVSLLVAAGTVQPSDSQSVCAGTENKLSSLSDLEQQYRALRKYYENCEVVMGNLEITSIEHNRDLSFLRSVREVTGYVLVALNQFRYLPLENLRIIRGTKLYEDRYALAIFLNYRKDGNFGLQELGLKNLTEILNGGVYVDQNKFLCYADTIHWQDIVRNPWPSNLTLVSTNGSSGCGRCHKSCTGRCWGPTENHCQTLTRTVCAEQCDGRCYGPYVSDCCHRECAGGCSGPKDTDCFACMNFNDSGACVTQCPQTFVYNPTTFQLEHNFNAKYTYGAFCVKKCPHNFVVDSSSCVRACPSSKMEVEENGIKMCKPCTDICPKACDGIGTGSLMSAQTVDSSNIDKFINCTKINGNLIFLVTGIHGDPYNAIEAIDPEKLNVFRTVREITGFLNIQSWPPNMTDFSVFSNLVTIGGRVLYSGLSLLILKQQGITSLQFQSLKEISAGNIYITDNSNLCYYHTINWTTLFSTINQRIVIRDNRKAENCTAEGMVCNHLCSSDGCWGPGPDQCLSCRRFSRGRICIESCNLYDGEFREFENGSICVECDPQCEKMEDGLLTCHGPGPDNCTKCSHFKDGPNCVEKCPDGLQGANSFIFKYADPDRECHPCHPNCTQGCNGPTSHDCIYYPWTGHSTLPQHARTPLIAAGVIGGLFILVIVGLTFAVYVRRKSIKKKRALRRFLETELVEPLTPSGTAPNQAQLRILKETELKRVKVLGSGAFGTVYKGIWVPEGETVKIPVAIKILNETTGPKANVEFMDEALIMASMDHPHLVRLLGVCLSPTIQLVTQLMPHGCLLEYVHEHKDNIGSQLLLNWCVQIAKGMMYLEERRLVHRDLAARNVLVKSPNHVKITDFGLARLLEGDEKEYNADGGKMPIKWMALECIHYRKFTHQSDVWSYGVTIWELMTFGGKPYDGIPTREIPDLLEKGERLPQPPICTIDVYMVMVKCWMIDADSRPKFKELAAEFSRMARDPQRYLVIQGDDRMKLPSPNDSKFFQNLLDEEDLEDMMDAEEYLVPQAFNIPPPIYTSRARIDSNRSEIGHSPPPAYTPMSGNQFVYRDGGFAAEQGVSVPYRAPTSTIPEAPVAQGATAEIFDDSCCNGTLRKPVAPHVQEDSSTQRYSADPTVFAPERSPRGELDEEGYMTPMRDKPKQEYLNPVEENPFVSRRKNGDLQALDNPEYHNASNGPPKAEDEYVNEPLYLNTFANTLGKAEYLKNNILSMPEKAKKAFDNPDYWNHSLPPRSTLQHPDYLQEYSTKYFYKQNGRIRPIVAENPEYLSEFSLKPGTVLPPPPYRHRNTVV
Insulin-like growth factor 1 receptor (Homo sapiens), sequence (P08069 31-736 limits assumed): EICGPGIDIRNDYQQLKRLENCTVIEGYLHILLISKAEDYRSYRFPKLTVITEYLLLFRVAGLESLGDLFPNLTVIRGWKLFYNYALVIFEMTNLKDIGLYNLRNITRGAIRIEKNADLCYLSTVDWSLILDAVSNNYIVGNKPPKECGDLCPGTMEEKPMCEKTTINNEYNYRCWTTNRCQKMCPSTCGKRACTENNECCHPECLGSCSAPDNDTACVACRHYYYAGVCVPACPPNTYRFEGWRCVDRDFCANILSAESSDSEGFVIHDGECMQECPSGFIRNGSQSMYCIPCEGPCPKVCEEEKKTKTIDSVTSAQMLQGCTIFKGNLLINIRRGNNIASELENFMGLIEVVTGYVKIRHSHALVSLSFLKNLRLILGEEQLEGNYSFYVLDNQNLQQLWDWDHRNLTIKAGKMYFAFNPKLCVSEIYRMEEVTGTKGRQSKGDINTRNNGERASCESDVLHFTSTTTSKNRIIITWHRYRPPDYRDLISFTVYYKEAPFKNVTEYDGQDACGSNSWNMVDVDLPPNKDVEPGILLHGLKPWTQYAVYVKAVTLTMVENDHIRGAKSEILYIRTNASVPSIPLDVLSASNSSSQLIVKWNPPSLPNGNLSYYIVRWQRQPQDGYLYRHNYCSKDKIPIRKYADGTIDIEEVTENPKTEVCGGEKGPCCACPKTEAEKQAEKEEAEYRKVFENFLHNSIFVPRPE
Insulin-like growth factor 1 receptor (Homo sapiens), sequence (P08069 741-1367 limits assumed): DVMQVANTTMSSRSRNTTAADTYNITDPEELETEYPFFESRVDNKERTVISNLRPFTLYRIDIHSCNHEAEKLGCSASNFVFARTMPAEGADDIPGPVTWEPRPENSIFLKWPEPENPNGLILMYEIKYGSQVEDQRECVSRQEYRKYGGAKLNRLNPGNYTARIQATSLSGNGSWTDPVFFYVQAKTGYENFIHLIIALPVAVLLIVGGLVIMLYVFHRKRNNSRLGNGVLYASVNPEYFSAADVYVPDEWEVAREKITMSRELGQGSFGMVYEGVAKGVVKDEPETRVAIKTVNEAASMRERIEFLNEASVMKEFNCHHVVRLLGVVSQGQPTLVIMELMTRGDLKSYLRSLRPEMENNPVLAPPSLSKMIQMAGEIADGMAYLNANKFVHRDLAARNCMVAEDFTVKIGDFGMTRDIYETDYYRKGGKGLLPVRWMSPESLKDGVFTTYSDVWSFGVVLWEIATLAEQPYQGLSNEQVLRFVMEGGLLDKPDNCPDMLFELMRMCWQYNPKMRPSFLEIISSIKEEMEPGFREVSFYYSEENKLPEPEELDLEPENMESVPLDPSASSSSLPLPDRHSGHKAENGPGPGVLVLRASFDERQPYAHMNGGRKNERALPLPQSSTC

| Compound | inhibition [1] [%] | inhibition [2] [%] | inhibition [3] [%] | inhibition [4] [%] | inhibition [5] [%] | inhibition [6] [%] | inhibition [7] [%] | inhibition [8] [%] | inhibition [9] [%] | inhibition [10] [%] | inhibition [11] [%] | inhibition [12] [%] | inhibition [13] [%] | inhibition [14] [%] | inhibition [15] [%] | inhibition [16] [%] |
| --- | --- | --- | --- | --- | --- | --- | --- | --- | --- | --- | --- | --- | --- | --- | --- | --- |
| CCOC(=O)c1ccc(Nc2cc(NC(=O)CCCC(=O)O)ncn2)cc1 | 4.7 | 56.3 | 11.5 | 15.7 | 2.9 | 8.4 | -0.6 | 27.1 | 17.3 | 9.2 | 4.2 | 24.2 | 5.6 | 4.7 | 10.4 | 4.4 |
| O=C(O)CCCC(=O)Nc1cc(Nc2cccc(Cl)c2)ncn1 | 43 | 78.2 | 35.5 | 16.9 | 12.3 | 9.6 | 8.8 | 88.6 | 8.7 | 13.2 | 12.7 | 74.1 | 13.5 | 0 | 16.8 | 4 |
| O=C(O)CCCC(=O)Nc1cc(N2CCOCC2)ncn1 | 9.2 | 21.6 | 16.4 | 9.4 | -9.5 | 6 | 4 | 8.3 | 49 | 4 | 0.2 | 10 | 5.6 | -3 | 8.5 | 9.2 |
| COc1cccc(Nc2cc(NC(=O)CCCC(=O)O)ncn2)c1 | 8 | 13.5 | 10.5 | 18.9 | 11.8 | 18.8 | 21.6 | 21.7 | 19.8 | 10.1 | 17.7 | 10.3 | 24 | 6.8 | 7.7 | 12 |
| COc1cccc(Nc2cc(Nc3cc(OC)ccc3OC)ncn2)c1 | 26.9 | 53.5 | 59.1 | 4.7 | 18.1 | 6.8 | 4.8 | 11.3 | 52.3 | 6.3 | 0.7 | 30.4 | 4.8 | -2.1 | 16.3 | 7.2 |
| COc1ccc(Nc2cc(NC(=O)c3ccccc3)ncn2)cc1 | 21.7 | 44.8 | 6.9 | 13.4 | 2.3 | 5.6 | 1.8 | 71.4 | 2.6 | 5.3 | -4.2 | 29.4 | -1.6 | -3.4 | 2.9 | 3.3 |
